Data reported in ChEMBL document CHEMBL4680166, “Dual-functional conjugates improving cancer immunochemotherapy by inhibiting tubulin polymerization and indoleamine-2,3-dioxygenase” (Eur J Med Chem, 2020).
Active and inactive are the calls of the source. The rule behind the calls is not given here.

Legend:
A549 = assay: Anticancer activity against human A549 cells assessed as inhibition of cell proliferation measured after 72 hrs by MTT assay; type: functional, cell-based; conditions: A549, 72 h
Procedure, shortened: (§1)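 Cells (A549, PC-3, HeLa, HUVEC) grown in DMEM with 10% FBS at 37 °C, 5% CO₂. Seeded at 5 × 10⁴ cells/well and allowed 24 h to attach, then exposed 72 h to a concentration series from DMSO stocks. MTT was added for 4 h and formazan dissolved in DMSO, read at 490 nm. Survival taken relative to untreated control. IC50 by Bliss method, three repeats.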

PC-3 = assay: Anticancer activity against human PC3 cells assessed as inhibition of cell proliferation measured after 72 hrs by MTT assay; type: functional, cell-based; conditions: PC-3, 72 h; procedure, shortened: as §1
HUVEC = assay: Cytotoxicity against HUVEC cells assessed as inhibition of cell proliferation measured after 72 hrs by MTT assay; type: cell-based; conditions: Homo sapiens; procedure, shortened: as §1
HeLa [1] = assay: Anticancer activity against human HeLa cells assessed as inhibition of cell proliferation measured after 72 hrs by MTT assay; type: functional, cell-based; procedure, shortened: as §1
[2] = Toxicity in BALB/c nude mouse transfected with human HeLa cells assessed as liver damage at 30 mg/kg/day, iv for 21 days by H&E staining based immunohistochemistry; type: organism-based; conditions: in vivo, 504 h, time 21 day
Procedure, shortened: (§2)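 HeLa xenografts were grown s.c. in male BALB/c nude mice, which received i.v. tail-vein doses once daily for 21 days in Tween 80/saline vehicle, with saline controls. After 3 weeks the mice were sacrificed. Organs from one mouse per group were fixed in 4% paraformaldehyde, paraffin-embedded and sectioned. Sections were dewaxed, stained with Harris hematoxylin and eosin-phloxine, and examined microscopically for histopathologic changes.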

HeLa [3] = assay: Induction of cell cycle arrest in human HeLa cells assessed as accumulation at G1 phase at 0.5 uM measured after 24 hrs by propidium iodide/RNAse staining based flow cytometry (reference value: 61.5%); type: functional
HeLa [4] = assay: Induction of apoptosis in human HeLa cells assessed as late apoptotic cells at 0.5 uM measured after 24 hrs by Annexin-V-FITC and PI staining based flow cytometry (reference value: 0.199%); type: functional
Procedure, shortened: (§3)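 HeLa cells were treated 24 h, washed twice in PBS and resuspended in binding buffer. Stained with annexin V-FITC and PI for 30 min in the dark at room temperature, then analysed by flow cytometry.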

HeLa [5] = assay: Induction of apoptosis in human HeLa cells assessed as viable cells at 0.5 uM measured after 24 hrs by Annexin-V-FITC and PI staining based flow cytometry (reference value: 96.3%); type: functional; conditions: read-out: Activity; procedure, shortened: as §3
HeLa [6] = assay: Induction of apoptosis in human HeLa cells assessed as early apoptotic cells at 0.5 uM measured after 24 hrs by Annexin-V-FITC and PI staining based flow cytometry (reference value: 2.58%); type: functional; procedure, shortened: as §3
[7] = Toxicity in BALB/c nude mouse transfected with human HeLa cells assessed as kidney damage at 30 mg/kg/day, iv for 21 days by H&E staining based immunohistochemistry; type: organism-based; conditions: in vivo, 504 h, time 21 day; procedure, shortened: as §2
HeLa [8] = assay: Induction of apoptosis in human HeLa cells assessed as down regulation of Bcl-2 protein expression at 0.5 uM measured after 24 hrs by western blot analysis; type: functional, cell-based
Procedure, shortened: (§4)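 HeLa cells were treated 24 h at 37 °C and lysed in buffer containing PMSF. Protein quantified by BCA, equal amounts separated by SDS-PAGE and transferred to nitrocellulose. Blocked in 5% milk, primary antibodies overnight at 4 °C, peroxidase secondary 2 h at 25 °C. Detection by chemiluminescence, β-actin as loading control.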

HeLa [9] = assay: Induction of cell cycle arrest in human HeLa cells assessed as accumulation at S phase at 0.5 uM measured after 24 hrs by propidium iodide/RNAse staining based flow cytometry (reference value: 27.8%); type: functional
HeLa [10] = assay: Induction of apoptosis in human HeLa cells assessed as necrotic cells at 0.5 uM measured after 24 hrs by Annexin-V-FITC and PI staining based flow cytometry (reference value: 0.956%); type: functional; procedure, shortened: as §3
[11] = Toxicity in BALB/c nude mouse transfected with human HeLa cells assessed as spleen damage at 30 mg/kg/day, iv for 21 days by H&E staining based immunohistochemistry; type: organism-based; conditions: in vivo, 504 h, time 21 day; procedure, shortened: as §2
HeLa [12] = assay: Antitumor activity against human HeLa cells xenografted in BALB/c mouse assessed as inhibition of tumor volume at 30 mg/kg/day, iv administered for 21 days by caliper analysis; type: functional; conditions: 504 h, time 21 day
Procedure, shortened: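 Male BALB/c nude mice, five weeks old, 18-22 g. Inoculated subcutaneously in the right armpit with 1 × 10⁷ HeLa cells/0.1 mL. At 120-150 mm³, randomized to four groups of five. Once-daily tail-vein injection for 21 days in Tween 80/physiological saline; controls received saline. Tumor volume measured every 2 days by caliper, V = AB²/2.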

HeLa [13] = assay: Induction of apoptosis in human HeLa cells assessed as cell membrane integrity loss, chromatin condensation and apoptotic body formation by measuring reduction in green fluorescence intensity at 0.5 uM measured after 24 hrs by AO/EB dual staining based fluorescence microscopy; type: functional
HeLa [14] = assay: Inhibition of IDO1 expression in hIFNgamma-stimulated human HeLa cells at 0.5 uM measured after 24 hrs by western blot assay; type: functional; procedure, shortened: as §4
HeLa [15] = assay: Induction of apoptosis in human HeLa cells assessed as mitochondrial membrane potential dissipation by measuring increase in green fluorescence intensity at 0.5 uM incubated for 24 hrs by JC-1 staining based fluorescence microscopic analysis; type: functional, cell-based
HeLa [16] = assay: Induction of apoptosis in human HeLa cells assessed as cell membrane integrity loss, chromatin condensation and apoptotic body formation by measuring strengthened orange fluorescence intensity at 0.5 uM measured after 24 hrs by AO/EB dual staining based fluorescence microscopy; type: functional
[17] = Toxicity in BALB/c nude mouse transfected with human HeLa cells assessed as heart damage at 30 mg/kg/day, iv for 21 days by H&E staining based immunohistochemistry; type: organism-based; conditions: in vivo, 504 h, time 21 day; procedure, shortened: as §2
HeLa [18] = assay: Induction of apoptosis in human HeLa cells assessed as upregulation of caspase-3 protein expression at 0.5 uM measured after 24 hrs by western blot analysis; type: functional, cell-based; procedure, shortened: as §4
[19] = Toxicity in BALB/c nude mouse transfected with human HeLa cells assessed as body weight changes at 30 mg/kg/day, iv for 21 days; type: organism-based; conditions: in vivo, 504 h, time 21 day
Procedure, shortened: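 Five-week-old male BALB/c nude mice (18-22 g) were inoculated s.c. in the right armpit with HeLa cells (1 × 10⁷ cells/0.1 mL/mouse). At a tumour volume of 120-150 mm³, mice were randomised, five per group. Dosing was i.v. via the tail vein once daily for 21 days, in Tween 80/physiological saline; controls got an equal volume of saline. Body weight was recorded every 2 days.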

HeLa [20] = assay: Induction of cell cycle arrest in human HeLa cells assessed as accumulation at G2/M phase at 0.5 uM measured after 24 hrs by propidium iodide/RNAse staining based flow cytometry (reference value: 10.7%); type: functional
HeLa [21] = assay: Induction of apoptosis in human HeLa cells assessed as upregulation of PARP protein expression at 0.5 uM measured after 24 hrs by western blot analysis; type: functional, cell-based; procedure, shortened: as §4
HeLa [22] = assay: Induction of intracellular reactive oxygen species generation in human HeLa cells at 0.5 uM measured after 24 hrs by DCFH-DA staining based flow cytometry (reference value: 6.47%); type: functional
HeLa [23] = assay: Induction of apoptosis in human HeLa cells assessed as mitochondrial membrane potential dissipation at 0.5 uM incubated for 24 hrs by JC-1 staining based flow cytometry (reference value: 6.6%); type: functional
HeLa [24] = assay: Inhibition of cell migration in human HeLa cells at 0.5 uM measured after 24 hrs by wound healing assay (reference value: 61%); type: functional
Procedure, shortened: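 Confluent HeLa monolayers were scratched with a pipette tip and washed with ice-cold PBS. Incubated 24 h at 37 °C in DMEM/10% FBS containing compound. Wounds were photographed at 0 and 24 h and migration distance measured manually.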

HeLa [25] = assay: Induction of apoptosis in human HeLa cells assessed as upregulation of Bax protein expression at 0.5 uM measured after 24 hrs by western blot analysis; type: functional, cell-based; procedure, shortened: as §4
[26] = Toxicity in BALB/c nude mouse transfected with human HeLa cells assessed as lung damage at 30 mg/kg/day, iv for 21 days by H&E staining based immunohistochemistry; type: organism-based; conditions: in vivo, 504 h, time 21 day; procedure, shortened: as §2
HeLa [27] = assay: Inhibition of IDO1 expression in hIFNgamma-stimulated human HeLa cells assessed as decrease in kynurenine production at 0.1 uM measured after 48 hrs by reverse-phase HPLC analysis; type: functional
Procedure, shortened: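 HeLa cells were given fresh L-tryptophan-containing medium with hIFN-γ (25 ng/mL) plus compound for 48 h. Collected cells were treated with 20% trichloroacetic acid and centrifuged. Supernatant analysed by reversed-phase HPLC (ODS column, acetonitrile/water, 1.0 mL/min, […]).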

[28] = Antitumor immunity against IFN-gamma stimulated human HeLa cells co-cultured with PHA-M-stimulated human PBMC cells assessed as induction of CD3+ T cell proliferation at 0.1 uM preincubated for 2 days measured after co-culturing with PBMC for 6 days by flow cytometry (reference value: 6 to 6.2%); type: functional; conditions: time 8 day

SMILES: COc1ccc(/C=C/C(=O)c2cc(OC)c(OC)c(OC)c2)cc1OC(=O)c1cccc(Cn2cc(CCOC(=O)[C@H](N)Cc3cn(C)c4ccccc34)nn2)c1
- IC50 (A549): 710 nM
- IC50 (PC-3): 620 nM
- IC50 (HUVEC): 3730 nM
- IC50 (HeLa [1]): 480 nM

SMILES: COc1ccc(/C=C\c2cc(OC)c(OC)c(OC)c2)cc1O [COMBRETASTATIN A4]
- Activity [2]: Non-Toxic
- Activity (HeLa [3]): 4.65%
- Activity (HeLa [4]): 10.3%
- viability at 0.5 µM (HeLa [5]): 63.3%
- Activity (HeLa [6]): 25%
- Activity [7]: Non-Toxic
- IC50 (A549): 470 nM
- Activity (HeLa [8]): Active
- Activity (HeLa [9]): 28.77%
- Activity (HeLa [10]): 1.44%
- IC50 (PC-3): 400 nM
- Activity [11]: Non-Toxic
- inhibition in vivo at 30 mg/kg/day (HeLa [12]): 57.6%
- Activity (HeLa [13]): Active
- inhibition (HeLa [14]): inactive
- Activity (HeLa [15]): Active
- Activity (HeLa [16]): Active
- Activity [17]: Non-Toxic
- Activity (HeLa [18]): Active
- Activity [19]: Non-Toxic
- Activity (HeLa [20]): 66.57%
- Activity (HeLa [21]): Active
- IC50 (HUVEC): 980 nM
- Activity (HeLa [22]): 21.8%
- Activity (HeLa [23]): 54.2%
- inhibition at 0.5 µM (HeLa [24]): 79%
- IC50 (HeLa [1]): 210 nM
- Activity (HeLa [25]): Active
- Activity [26]: Non-Toxic

SMILES: COc1ccc(/C=C\c2cc(OC)c(OC)c(OC)c2)cc1OCCCOC(=O)[C@H](N)Cc1cn(C)c2ccccc12
- IC50 (A549): 530 nM
- IC50 (PC-3): 580 nM
- inhibition (HeLa [14]): Active
- IC50 (HUVEC): 3110 nM
- IC50 (HeLa [1]): 330 nM

SMILES: COc1ccc(/C=C\c2cc(OC)c(OC)c(OC)c2)cc1OC(=O)c1cccc(Cn2cc(CCOC(=O)CCC(=O)n3cc(C4CC(=O)NC4=O)c4cc(F)ccc43)nn2)c1 (stereo not given)
- IC50 (A549): 950 nM
- IC50 (PC-3): 850 nM
- IC50 (HUVEC): 4490 nM
- IC50 (HeLa [1]): 390 nM

SMILES: COc1ccc(/C=C/C(=O)c2cc(OC)c(OC)c(OC)c2)cc1OC(=O)CCC(=O)n1cc(C2CC(=O)NC2=O)c2cc(F)ccc21 (stereo not given)
- IC50 (A549): 1280 nM
- IC50 (PC-3): 1390 nM
- IC50 (HUVEC): 4760 nM
- IC50 (HeLa [1]): 370 nM

SMILES: COc1ccc(/C=C/C(=O)c2cc(OC)c(OC)c(OC)c2)cc1O
- IC50 (A549): 550 nM
- IC50 (PC-3): 640 nM
- IC50 (HUVEC): 1240 nM
- IC50 (HeLa [1]): 350 nM

SMILES: COc1ccc(/C=C\c2cc(OC)c(OC)c(OC)c2)cc1OC(=O)CCC(=O)n1cc(C2CC(=O)NC2=O)c2cc(F)ccc21 (stereo not given)
- IC50 (A549): 450 nM
- IC50 (PC-3): 620 nM
- IC50 (HUVEC): 2270 nM
- IC50 (HeLa [1]): 270 nM

SMILES: Cn1cc(C[C@@H](N)C(=O)O)c2ccccc21 [INDOXIMOD]
- inhibition (HeLa [27]): Active
- IC50 (A549): > 100000 nM
- IC50 (PC-3): > 100000 nM
- inhibition (HeLa [14]): Active
- IC50 (HUVEC): > 100000 nM
- IC50 (HeLa [1]): > 100000 nM
- Activity [28]: 17.8%

SMILES: COc1ccc(/C=C/C(=O)c2cc(OC)c(OC)c(OC)c2)cc1OC(=O)c1cccc(Cn2cc(CCOC(=O)CCC(=O)n3cc(C4CC(=O)NC4=O)c4cc(F)ccc43)nn2)c1 (stereo not given)
- IC50 (A549): 970 nM
- IC50 (PC-3): 1560 nM
- IC50 (HUVEC): 7190 nM
- IC50 (HeLa [1]): 490 nM

SMILES: COc1ccc(/C=C\c2cc(OC)c(OC)c(OC)c2)cc1OC(=O)[C@H](N)Cc1cn(C)c2ccccc12
- IC50 (A549): 680 nM
- IC50 (PC-3): 720 nM
- inhibition (HeLa [14]): Active
- IC50 (HUVEC): 2530 nM
- IC50 (HeLa [1]): 430 nM
